Test results as given in ChEMBL document CHEMBL4619723, “New CDK8 inhibitors as potential anti-leukemic agents - Design, synthesis and biological evaluation” (Bioorg Med Chem, 2020).

Assays:
[1] = biological target: T1, Cyclin-dependent kinase 8 (Homo sapiens, UniProt P49336); test: Inhibition of biotinylated ligand binding to wild-type human partial length CDK8 (M1 to T360 residues) expressed in Escherichia coli BL21 at 50 nM measured after 1 hr by kinomescan assay relative to control
Method in brief: (§1)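 T7 phage-tagged kinase lysates from E. coli BL21 were mixed with streptavidin beads carrying biotinylated ligand and 50 nM compound. Incubated 1 h at room temperature with shaking, washed, then eluted 30 min with 0.5 μM non-biotinylated ligand. Kinase was quantified by qPCR. POC = (test − positive)/(DMSO − positive) ×100, with a control compound as positive.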

MV4-11 = test: cells; conditions: Homo sapiens, MV4-11, 48 h
[2] = biological target: Receptor-interacting serine/threonine-protein kinase 1 (Homo sapiens) (UniProt Q13546); test: Inhibition of biotinylated ligand binding to wild-type human partial length RIPK1 (M1 to K305 residues) expressed in bacterial expression system at 50 nM measured after 1 hr by kinomescan assay relative to control
Method in brief: (§2)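 Kinases expressed as tags on T7 phage grown in an E. coli BL21-derived host, with lysates cleared by centrifugation and filtration. Streptavidin beads carried biotinylated ligand and were blocked with biotin. Kinase, beads and compound were incubated in binding buffer (20% SeaBlock, 0.17x PBS, 0.05% Tween 20, 6 mM DTT) at room temperature for 1 h. Bound kinase was eluted with free ligand and quantified by qPCR. POC was set between DMSO (100%) and control compound (0%).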

H9c2 = test: cells; conditions: Rattus norvegicus, H9c2, 48 h
[3] = biological target: T1, Cyclin-dependent kinase 8; test: Inhibition of biotinylated ligand binding to wild-type human partial length CDK8 (M1 to T360 residues) expressed in Escherichia coli BL21 measured after 1 hr by kinomescan assay
MOLM-13 = test: cells; conditions: Homo sapiens, MOLM-13, 48 h
[4] = biological target: Cyclin-dependent kinase 19 (Homo sapiens) (UniProt Q9BWU1); test: Inhibition of biotinylated ligand binding to wild-type human partial length CDK11 (M1 to N360 residues) expressed in bacterial expression system at 50 nM measured after 1 hr by kinomescan assay relative to control; method in brief: as §1
OCI-AML-3 = test: cells; conditions: Homo sapiens, OCI-AML-3, 48 h
[5] = biological target: Phosphatidylinositol 5-phosphate 4-kinase type-2 gamma (Homo sapiens) (UniProt Q8TBX8); test: Inhibition of biotinylated ligand binding to wild-type human partial length PIP5K2C (M1 to A421 residues) expressed in mammalian expression system at 50 nM measured after 1 hr by kinomescan assay relative to control
Method in brief: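 Competition binding: compound (final 50 nM; 40x DMSO stocks) was incubated with kinase and biotinylated-ligand streptavidin beads in 20% SeaBlock, 0.17x PBS, 0.05% Tween 20 and 6 mM DTT at room temperature for 1 h. After washing, kinase was eluted with 0.5 μM non-biotinylated ligand for 30 min and measured by qPCR. Percent of control was referenced to DMSO (100%) and control compound (0%).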

[6] = biological target: Inhibitor of nuclear factor kappa-B kinase subunit epsilon (Homo sapiens) (UniProt Q14164); test: Inhibition of biotinylated ligand binding to wild-type human full length IKKE (M1 to V716 residues) expressed in bacterial expression system at 50 nM measured after 1 hr by kinomescan assay relative to control; method in brief: as §2
NRK = test: cells; conditions: Rattus norvegicus, 48 h
[7] = biological target: Serine/threonine-protein kinase MAK (Homo sapiens) (UniProt P20794); test: Inhibition of biotinylated ligand binding to wild-type human partial length MAK (M1 to P314 residues) expressed in bacterial expression system at 50 nM measured after 1 hr by kinomescan assay relative to control
[8] = biological target: cAMP-dependent protein kinase catalytic subunit beta (Homo sapiens) (UniProt P22694); test: Inhibition of biotinylated ligand binding to wild-type human full length PKAC-beta (M1 to F351 residues) expressed in bacterial expression system at 50 nM measured after 1 hr by kinomescan assay relative to control
[9] = biological target: Serine/threonine-protein kinase pim-2 (Homo sapiens) (UniProt Q9P1W9); test: Inhibition of biotinylated ligand binding to wild-type human partial length PIM2 (M1 to E291 residues) expressed in bacterial expression system at 50 nM measured after 1 hr by kinomescan assay relative to control
[10] = biological target: Citron Rho-interacting kinase (Homo sapiens) (UniProt O14578); test: Inhibition of biotinylated ligand binding to wild-type human partial length CIT (M68 to E432 residues) expressed in bacterial expression system at 50 nM measured after 1 hr by kinomescan assay relative to control
[11] = biological target: Serine/threonine-protein kinase haspin (Homo sapiens) (UniProt Q8TF76); test: Inhibition of biotinylated ligand binding to wild-type human partial length HASPIN (I452 to K798 residues) expressed in mammalian expression system at 50 nM measured after 1 hr by kinomescan assay relative to control
[12] = biological target: Hormonally up-regulated neu tumor-associated kinase (Homo sapiens) (UniProt P57058); test: Inhibition of biotinylated ligand binding to wild-type human partial length HUNK (A31 to K354 residues) expressed in bacterial expression system at 50 nM measured after 1 hr by kinomescan assay relative to control
[13] = biological target: 1-phosphatidylinositol 3-phosphate 5-kinase (Homo sapiens) (UniProt Q9Y2I7); test: Inhibition of biotinylated ligand binding to wild-type human partial length PIKFYVE (F1512 to C2098 residues) expressed in mammalian expression system at 50 nM measured after 1 hr by kinomescan assay relative to control
[14] = biological target: cAMP-dependent protein kinase catalytic subunit alpha (Homo sapiens) (UniProt P17612); test: Inhibition of biotinylated ligand binding to wild-type human partial length PKAC-alpha (G10 to F351 residues) expressed in bacterial expression system at 50 nM measured after 1 hr by kinomescan assay relative to control
[15] = biological target: Protein-tyrosine kinase 2-beta (Homo sapiens) (UniProt Q14289); test: Inhibition of biotinylated ligand binding to wild-type human full length PYK2 (M1 to E967 residues) expressed in bacterial expression system at 50 nM measured after 1 hr by kinomescan assay relative to control

T1 sequence (P49336 whole entry, the tested form may be a part): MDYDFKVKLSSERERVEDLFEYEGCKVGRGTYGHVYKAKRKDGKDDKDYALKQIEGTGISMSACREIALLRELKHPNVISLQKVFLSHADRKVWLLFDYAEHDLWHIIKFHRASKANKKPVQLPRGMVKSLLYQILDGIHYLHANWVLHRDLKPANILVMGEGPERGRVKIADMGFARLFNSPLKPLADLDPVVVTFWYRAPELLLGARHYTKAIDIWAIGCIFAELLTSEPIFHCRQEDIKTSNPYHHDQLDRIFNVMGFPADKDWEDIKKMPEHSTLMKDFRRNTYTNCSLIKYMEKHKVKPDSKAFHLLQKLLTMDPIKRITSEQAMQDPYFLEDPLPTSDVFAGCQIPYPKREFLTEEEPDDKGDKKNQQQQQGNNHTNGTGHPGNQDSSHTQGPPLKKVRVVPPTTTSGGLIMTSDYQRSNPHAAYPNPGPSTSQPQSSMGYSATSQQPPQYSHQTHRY
Sequence of Cyclin-dependent kinase 19 (Homo sapiens) (Q9BWU1 whole entry, the tested form may be a part): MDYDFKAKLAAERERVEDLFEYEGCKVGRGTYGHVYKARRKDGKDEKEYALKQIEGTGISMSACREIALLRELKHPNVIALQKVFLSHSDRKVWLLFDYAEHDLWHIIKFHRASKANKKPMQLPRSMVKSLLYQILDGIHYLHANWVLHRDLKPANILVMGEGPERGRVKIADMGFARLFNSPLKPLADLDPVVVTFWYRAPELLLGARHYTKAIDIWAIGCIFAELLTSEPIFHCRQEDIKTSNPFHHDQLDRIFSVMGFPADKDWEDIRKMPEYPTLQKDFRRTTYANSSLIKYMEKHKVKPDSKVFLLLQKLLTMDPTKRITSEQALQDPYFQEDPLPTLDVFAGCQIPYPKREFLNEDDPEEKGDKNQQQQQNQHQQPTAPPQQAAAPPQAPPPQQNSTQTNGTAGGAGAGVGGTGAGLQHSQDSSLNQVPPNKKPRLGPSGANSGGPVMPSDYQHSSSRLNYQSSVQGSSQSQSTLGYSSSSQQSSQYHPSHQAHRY
Sequence of Citron Rho-interacting kinase (Homo sapiens) (O14578 whole entry, the tested form may be a part): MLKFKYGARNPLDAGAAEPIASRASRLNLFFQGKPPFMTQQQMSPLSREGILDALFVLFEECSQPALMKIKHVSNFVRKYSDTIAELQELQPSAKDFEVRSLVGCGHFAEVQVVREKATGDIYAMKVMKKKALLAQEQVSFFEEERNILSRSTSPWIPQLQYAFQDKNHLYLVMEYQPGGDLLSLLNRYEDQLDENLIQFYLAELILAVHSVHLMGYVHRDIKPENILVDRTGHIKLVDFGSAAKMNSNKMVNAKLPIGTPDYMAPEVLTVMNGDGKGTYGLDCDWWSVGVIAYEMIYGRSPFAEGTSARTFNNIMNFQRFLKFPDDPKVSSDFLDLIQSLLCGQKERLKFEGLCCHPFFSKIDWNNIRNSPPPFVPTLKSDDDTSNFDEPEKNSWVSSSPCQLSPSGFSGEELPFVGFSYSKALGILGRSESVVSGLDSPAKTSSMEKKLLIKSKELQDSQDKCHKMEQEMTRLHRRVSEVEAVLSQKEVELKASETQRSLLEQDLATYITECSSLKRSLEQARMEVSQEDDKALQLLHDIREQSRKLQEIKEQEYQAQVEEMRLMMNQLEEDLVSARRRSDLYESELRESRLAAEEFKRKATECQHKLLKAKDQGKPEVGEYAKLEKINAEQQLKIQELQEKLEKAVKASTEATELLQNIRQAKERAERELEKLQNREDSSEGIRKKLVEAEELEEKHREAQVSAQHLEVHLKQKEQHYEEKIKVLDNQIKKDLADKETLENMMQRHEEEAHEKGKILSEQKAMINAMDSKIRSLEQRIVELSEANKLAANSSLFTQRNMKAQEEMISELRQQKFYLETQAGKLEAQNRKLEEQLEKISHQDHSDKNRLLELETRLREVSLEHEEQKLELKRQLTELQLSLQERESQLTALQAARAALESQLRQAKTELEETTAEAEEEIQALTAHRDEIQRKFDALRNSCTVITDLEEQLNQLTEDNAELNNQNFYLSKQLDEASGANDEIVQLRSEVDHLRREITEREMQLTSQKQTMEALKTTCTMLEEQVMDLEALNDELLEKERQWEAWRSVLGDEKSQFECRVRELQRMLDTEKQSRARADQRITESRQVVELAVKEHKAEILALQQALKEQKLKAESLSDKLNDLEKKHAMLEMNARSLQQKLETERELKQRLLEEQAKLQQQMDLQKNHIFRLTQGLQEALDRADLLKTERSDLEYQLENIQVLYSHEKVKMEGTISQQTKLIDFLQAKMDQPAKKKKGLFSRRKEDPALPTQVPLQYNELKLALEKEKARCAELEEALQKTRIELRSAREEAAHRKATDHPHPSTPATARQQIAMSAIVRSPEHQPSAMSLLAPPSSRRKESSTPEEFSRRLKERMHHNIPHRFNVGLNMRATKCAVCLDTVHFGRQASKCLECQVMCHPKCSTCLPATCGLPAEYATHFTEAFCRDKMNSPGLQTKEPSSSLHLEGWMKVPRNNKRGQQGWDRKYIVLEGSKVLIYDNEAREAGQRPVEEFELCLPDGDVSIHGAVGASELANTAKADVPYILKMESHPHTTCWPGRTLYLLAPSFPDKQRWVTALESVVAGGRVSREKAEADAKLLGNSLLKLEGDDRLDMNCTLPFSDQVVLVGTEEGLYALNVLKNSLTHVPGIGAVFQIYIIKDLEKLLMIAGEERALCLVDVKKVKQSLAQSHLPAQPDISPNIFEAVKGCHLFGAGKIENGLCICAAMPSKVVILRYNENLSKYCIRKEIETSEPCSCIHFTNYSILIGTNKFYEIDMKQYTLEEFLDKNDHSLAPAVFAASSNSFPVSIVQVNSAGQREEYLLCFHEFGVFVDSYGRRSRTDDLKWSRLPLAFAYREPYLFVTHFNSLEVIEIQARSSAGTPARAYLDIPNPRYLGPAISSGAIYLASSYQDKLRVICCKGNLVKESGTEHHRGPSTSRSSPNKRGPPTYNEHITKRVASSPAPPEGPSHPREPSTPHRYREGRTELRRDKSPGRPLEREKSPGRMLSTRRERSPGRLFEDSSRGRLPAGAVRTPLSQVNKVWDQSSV
Sequence of Receptor-interacting serine/threonine-protein kinase 1 (Homo sapiens) (Q13546 whole entry, the tested form may be a part): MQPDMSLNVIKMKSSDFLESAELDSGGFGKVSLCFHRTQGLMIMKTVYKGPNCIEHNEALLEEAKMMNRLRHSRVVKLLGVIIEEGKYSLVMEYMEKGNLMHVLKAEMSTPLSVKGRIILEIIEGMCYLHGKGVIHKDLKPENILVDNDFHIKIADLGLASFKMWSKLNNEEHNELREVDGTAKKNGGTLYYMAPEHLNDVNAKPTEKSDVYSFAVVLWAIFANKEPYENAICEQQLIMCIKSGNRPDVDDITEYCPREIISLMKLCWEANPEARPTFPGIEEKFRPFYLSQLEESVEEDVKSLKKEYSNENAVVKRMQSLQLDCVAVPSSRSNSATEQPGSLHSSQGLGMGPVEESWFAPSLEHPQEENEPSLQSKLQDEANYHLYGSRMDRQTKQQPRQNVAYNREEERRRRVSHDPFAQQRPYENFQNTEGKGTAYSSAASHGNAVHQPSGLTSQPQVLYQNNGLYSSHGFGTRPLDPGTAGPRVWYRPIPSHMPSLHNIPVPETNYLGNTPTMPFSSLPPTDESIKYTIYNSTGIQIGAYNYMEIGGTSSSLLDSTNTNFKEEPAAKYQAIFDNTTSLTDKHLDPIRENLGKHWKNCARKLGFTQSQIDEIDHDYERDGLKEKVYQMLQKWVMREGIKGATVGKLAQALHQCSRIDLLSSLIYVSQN
Sequence of Inhibitor of nuclear factor kappa-B kinase subunit epsilon (Homo sapiens) (Q14164 whole entry, the tested form may be a part): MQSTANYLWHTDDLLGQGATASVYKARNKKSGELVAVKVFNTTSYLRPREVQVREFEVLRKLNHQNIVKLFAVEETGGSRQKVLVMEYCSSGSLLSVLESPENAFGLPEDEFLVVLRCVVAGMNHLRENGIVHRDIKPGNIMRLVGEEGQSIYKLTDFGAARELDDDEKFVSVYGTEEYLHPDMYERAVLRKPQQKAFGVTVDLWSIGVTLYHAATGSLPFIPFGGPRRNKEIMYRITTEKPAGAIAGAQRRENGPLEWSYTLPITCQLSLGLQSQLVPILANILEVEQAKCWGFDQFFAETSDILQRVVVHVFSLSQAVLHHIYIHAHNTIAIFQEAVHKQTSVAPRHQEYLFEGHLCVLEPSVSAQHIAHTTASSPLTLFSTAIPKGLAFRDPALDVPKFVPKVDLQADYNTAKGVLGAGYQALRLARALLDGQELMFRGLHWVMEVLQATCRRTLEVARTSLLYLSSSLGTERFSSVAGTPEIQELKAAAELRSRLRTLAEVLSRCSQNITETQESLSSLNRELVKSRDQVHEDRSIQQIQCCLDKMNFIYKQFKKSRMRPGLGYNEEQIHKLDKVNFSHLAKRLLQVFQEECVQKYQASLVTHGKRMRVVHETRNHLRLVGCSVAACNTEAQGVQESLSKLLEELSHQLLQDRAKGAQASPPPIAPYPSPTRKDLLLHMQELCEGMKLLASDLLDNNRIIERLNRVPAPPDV
Sequence of Serine/threonine-protein kinase pim-2 (Homo sapiens) (Q9P1W9 whole entry, looked up, the tested form may be a part): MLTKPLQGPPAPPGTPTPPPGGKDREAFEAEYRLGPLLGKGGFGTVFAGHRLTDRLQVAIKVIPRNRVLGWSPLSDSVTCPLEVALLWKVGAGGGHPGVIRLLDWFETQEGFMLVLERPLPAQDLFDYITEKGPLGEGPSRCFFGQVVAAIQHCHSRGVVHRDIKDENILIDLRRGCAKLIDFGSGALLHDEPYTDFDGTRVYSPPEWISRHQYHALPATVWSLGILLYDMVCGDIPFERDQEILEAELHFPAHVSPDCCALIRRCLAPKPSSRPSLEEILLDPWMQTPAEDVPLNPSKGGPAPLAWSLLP

inhibition [2]	inhibition [5]	inhibition [6]	SMILES	inhibition [1]	EC50 (MV4-11)	EC50 (H9c2)	Kd [3]	EC50 (MOLM-13)	inhibition [4]	EC50 (OCI-AML-3)	EC50 (NRK)	inhibition [7]	inhibition [8]	inhibition [9]	inhibition [10]	inhibition [11]	inhibition [12]	inhibition [13]	inhibition [14]	inhibition [15]
> 80%	> 80%	> 80%	CN(C)[C@@H]1CC[C@@]2(C)[C@@H](CC[C@@H]3[C@@H]2CC[C@]2(C)C(c4cncc(Cl)c4)=CC[C@@H]32)C1	> 80%	8.6 µM	12.5 to 25 µM	13 nM	11.2 µM	> 80%	7.5 µM	20.5 µM									
			CN(C)[C@@H]1CC[C@@]2(C)[C@@H](CC[C@@H]3[C@@H]2CC[C@]2(C)C(c4ccc5ccncc5c4)=CC[C@@H]32)C1	> 80%	5.5 µM	12.5 to 25 µM	18 nM	9 µM	> 80%	7.6 µM	11.4 µM	> 80%	> 80%	> 80%	> 80%	> 80%	> 80%	> 80%	> 80%	> 80%
			CN(C)[C@@H]1CC[C@@]2(C)[C@@H](CC[C@@H]3[C@@H]2CC[C@]2(C)C(c4cccnc4)=CC[C@@H]32)C1		10.1 µM	25 to 50 µM		10.2 µM		10 µM	29.7 µM									
			CN(C)[C@@H]1CC[C@@]2(C)[C@@H](CC[C@@H]3[C@@H]2CC[C@]2(C)C(c4ccc5cnccc5c4)=CC[C@@H]32)C1		4.1 µM	6.5 to 12.5 µM		3.9 µM		2.7 µM	7.1 µM									
